The target of experiment [1] is T1, Prostaglandin G/H synthase 1 (Ovis aries, UniProt P05979).
T1 sequence (P05979 whole entry): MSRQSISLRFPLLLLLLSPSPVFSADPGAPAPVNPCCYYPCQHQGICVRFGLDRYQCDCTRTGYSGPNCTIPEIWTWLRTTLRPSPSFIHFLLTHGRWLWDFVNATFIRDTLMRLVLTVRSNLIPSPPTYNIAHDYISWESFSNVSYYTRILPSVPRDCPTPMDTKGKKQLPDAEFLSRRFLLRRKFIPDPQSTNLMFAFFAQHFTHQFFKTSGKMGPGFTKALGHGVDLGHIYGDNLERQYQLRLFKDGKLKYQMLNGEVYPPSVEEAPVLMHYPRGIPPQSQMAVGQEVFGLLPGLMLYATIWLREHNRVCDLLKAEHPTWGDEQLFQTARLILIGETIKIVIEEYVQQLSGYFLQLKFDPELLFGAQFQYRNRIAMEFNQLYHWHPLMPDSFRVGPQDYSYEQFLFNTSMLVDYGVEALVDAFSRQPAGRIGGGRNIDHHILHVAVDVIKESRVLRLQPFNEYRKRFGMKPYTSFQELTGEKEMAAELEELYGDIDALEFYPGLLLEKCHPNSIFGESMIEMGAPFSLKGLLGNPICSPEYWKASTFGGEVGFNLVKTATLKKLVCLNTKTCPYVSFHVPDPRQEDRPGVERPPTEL
As to the kind of experiment: Inhibition of ovine COX1 assessed as inhibition of PGF2alpha production from PGH2 preincubated for 5 mins before arachidonic acid addition measured after 2 mins by enzyme immunoassay. In a few lines: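 Ovine COX-1 from a COX-1/COX-2 inhibitor screening kit, in 0.1 M Tris-HCl pH 8.0. Enzyme was incubated with inhibitor for 5 min at 37 °C. Arachidonic acid (100 µM solution) was then added, and the reaction was stopped with 1 M HCl after 2 min. Prostaglandins were quantified by competitive acetylcholinesterase-tracer EIA read at 410 nm.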

The test system of the next experiment is Rattus norvegicus. Put plainly: Antiinflammatory activity in ip dosed Sprague-Dawley rat assessed as inhibition of carrageenan-induced paw edema measured 2 hrs post dose by displacement plethysmometer analysis. It counts as functional. Background: Carrageenan injected into the paw causes an acute inflammation.
The test system of a further experiment is Mus musculus. As to the kind of experiment: Analgesic activity in ip dosed albino Swiss mouse assessed as licking or blowing latency time measured 60 mins post dose by hot plate method. In kind it is functional. Conditions: 1 h. Background: Thermal pain tests record how soon the animal reacts.

For orientation: IC50 means the concentration that gives 50% inhibition. The ED50 is the midpoint of the dose-response relation. In the case of `COc1ccc(CN2C(=O)c3cccc4cccc(c34)C2=O)cc1`, the half-inhibitory concentration (IC50) in experiment [1] was greater than 100 µM. The results for the ED50 in the experiment on Rattus norvegicus and with Mus musculus were 129 mg/kg and 119 mg/kg, respectively.
For the molecule `COc1ccc(CN2C(=O)c3ccccc3C2=O)cc1`, the concentration for half-maximal inhibition (IC50) in experiment [1] turned out to be 110 µM. In addition, the figures for the 50% effective dose (ED50) in the experiment with Rattus norvegicus and in the experiment on Mus musculus were 162 mg/kg and 107 mg/kg, respectively.
For `COc1cc(CN2C(=O)CCC2=O)cc(OC)c1OC`, in experiment [1], the IC50 is greater than 100 µM. The ED50 with Rattus norvegicus turned out to be 180 mg/kg; in the experiment with Mus musculus, 95 mg/kg.
`COc1ccc(CN2C(=O)CCC2=O)cc1`: the IC50 in experiment [1] was greater than 100 µM.
Still for that read-out and setting: for `O=C1CCC(=O)N1Cc1ccc(F)cc1` the value was greater than 100 µM.
Regarding `COc1cc(CN2C(=O)C3CC=CCC3C2=O)cc(OC)c1OC` (configuration not stated), the IC50 in experiment [1] is greater than 100 µM. Also, the ED50 was determined as 171 mg/kg in the experiment with Rattus norvegicus and 125 mg/kg in the experiment with Mus musculus.
As to `COc1ccc(CN2C(=O)C3CC=CCC3C2=O)cc1` (configuration not stated), in experiment [1], the concentration for half-maximal inhibition (IC50) was greater than 100 µM.
In the case of `O=C1C2CC=CCC2C(=O)N1Cc1ccc(F)cc1` (configuration not stated), the IC50 in experiment [1] was greater than 100 µM.
Take `COc1cc(CN2C(=O)c3ccccc3C2=O)cc(OC)c1OC`: the IC50 in experiment [1] is greater than 100 µM. For the same molecule, the ED50 stood at 149 mg/kg in the experiment on Rattus norvegicus and 110 mg/kg in the experiment with Mus musculus.
Consider `O=C1c2ccccc2C(=O)N1Cc1ccc(F)cc1`, for which, in experiment [1], the IC50 is 116 µM. Moreover, the ED50 in the experiment with Rattus norvegicus was found to be 170 mg/kg; with Mus musculus it was 90 mg/kg.
Regarding `COc1cc(CN2C(=O)c3ccc(C)cc3C2=O)cc(OC)c1OC`, the half-inhibitory concentration (IC50) in experiment [1] is greater than 100 µM. Moreover, the ED50 in the experiment with Rattus norvegicus turned out to be 130 mg/kg.
As for `COc1ccc(CN2C(=O)c3ccc(C)cc3C2=O)cc1`, the 50% inhibitory concentration (IC50) in experiment [1] was greater than 100 µM. Besides, the ED50 is 153 mg/kg with Rattus norvegicus and 80.5 mg/kg in the experiment on Mus musculus.
In the same order, the values of `Cc1ccc2c(c1)C(=O)N(Cc1ccc(F)cc1)C2=O` are greater than 100 µM, 172 mg/kg and 97 mg/kg.
In the same order, the values of `COc1cc(CN2C(=O)c3ccc(C(C)(C)C)cc3C2=O)cc(OC)c1OC` are greater than 100 µM, 147 mg/kg and 79.3 mg/kg.
In the same order, the values of `COc1ccc(CN2C(=O)c3ccc(C(C)(C)C)cc3C2=O)cc1` are greater than 100 µM, 137 mg/kg and 96.1 mg/kg.
Regarding `CC(C)(C)c1ccc2c(c1)C(=O)N(Cc1ccc(F)cc1)C2=O`, in experiment [1], the IC50 was greater than 100 µM.
As to `COc1cc(CN2C(=O)c3ccc([N+](=O)[O-])cc3C2=O)cc(OC)c1OC`, the IC50 in experiment [1] worked out at 120 µM. In addition, the ED50 in the experiment on Rattus norvegicus worked out at 54 mg/kg; in the experiment with Mus musculus, 27.6 mg/kg.
In the same order, the values of `COc1ccc(CN2C(=O)c3ccc([N+](=O)[O-])cc3C2=O)cc1` are 119 µM, 68 mg/kg and 17 mg/kg.
With `O=C1c2ccc([N+](=O)[O-])cc2C(=O)N1Cc1ccc(F)cc1`, the IC50 in experiment [1] is greater than 100 µM. The ED50 was found to be 127 mg/kg in the experiment on Rattus norvegicus and 35 mg/kg with Mus musculus.
In the same order, the values of `COc1cc(CN2C(=O)c3cc(Cl)c(Cl)cc3C2=O)cc(OC)c1OC` are 120 µM, 67 mg/kg and 57.4 mg/kg.
In the same order, the values of `COc1ccc(CN2C(=O)c3cc(Cl)c(Cl)cc3C2=O)cc1` are 131 µM, 75 mg/kg and 51.2 mg/kg.
Regarding `O=C1c2cc(Cl)c(Cl)cc2C(=O)N1Cc1ccc(F)cc1`, the IC50 in experiment [1] was greater than 100 µM.
On to `COc1cc(CN2C(=O)c3c(Cl)c(Cl)c(Cl)c(Cl)c3C2=O)cc(OC)c1OC`, for which the IC50 in experiment [1] is greater than 100 µM. In addition, the 50% effective dose (ED50) in the experiment on Rattus norvegicus came out at 144 mg/kg; in the experiment with Mus musculus, 54.7 mg/kg.
Turning to `COc1ccc(CN2C(=O)c3c(Cl)c(Cl)c(Cl)c(Cl)c3C2=O)cc1`, in experiment [1], the IC50 is greater than 100 µM. Further, the ED50 with Rattus norvegicus turned out to be 103 mg/kg; in the experiment on Mus musculus, 52.9 mg/kg.
For the molecule `O=C1c2c(Cl)c(Cl)c(Cl)c(Cl)c2C(=O)N1Cc1ccc(F)cc1`, the IC50 in experiment [1] is greater than 100 µM.
Regarding `COc1cc(CN2C(=O)c3nccnc3C2=O)cc(OC)c1OC`, the IC50 in experiment [1] was greater than 100 µM. Besides, the ED50 with Rattus norvegicus stood at 119 mg/kg; in the experiment with Mus musculus it was 40.5 mg/kg.
As for `O=C1c2nccnc2C(=O)N1Cc1ccc(F)cc1`, the half-maximal inhibitory concentration (IC50) in experiment [1] was greater than 100 µM.
For the molecule `COc1cc(CN2C(=O)c3cccc4cccc(c34)C2=O)cc(OC)c1OC`, in experiment [1], the IC50 is greater than 100 µM. Further, the ED50 was 115 mg/kg in the experiment with Rattus norvegicus and 88 mg/kg in the experiment on Mus musculus.
Turning to `O=C1c2cccc3cccc(c23)C(=O)N1Cc1ccc(F)cc1`, the IC50 in experiment [1] was greater than 100 µM.
Turning to `COc1ccc(CN2C(=O)c3nccnc3C2=O)cc1`, in experiment [1], the IC50 is 117 µM. In addition, the median effective dose (ED50) with Rattus norvegicus is 159 mg/kg; in the experiment on Mus musculus, 106 mg/kg.
Regarding `Cc1ccc(-c2cc(C(F)(F)F)nn2-c2ccc(S(N)(=O)=O)cc2)cc1` [CELECOXIB], in the experiment with Mus musculus, the ED50 came to 71 mg/kg.

The values above are taken from ChEMBL document CHEMBL3407380, “Structure-based design of phthalimide derivatives as potential cyclooxygenase-2 (COX-2) inhibitors: anti-inflammatory and analgesic activities” (Eur J Med Chem, 2015).
